Source: ChEMBL document CHEMBL1159370, “A novel NO-production-inhibiting triterpene and cytotoxicity of known alkaloids from Euonymus laxiflorus” (J Nat Prod, 2003)
≈ marks a conversion by molar mass, not a printed value.

Legend:
KB = assay: Cytotoxicity against human KB cells; type: functional; settings: read-out: ED50 (the source's name)
COLO 205 = assay: Cytotoxicity against human COLO205 cells; type: functional; settings: read-out: ED50 (the source's name)
RAW264.7 [1] = assay: Inhibition of LPS/IFN-gamma-induced nitrite accumulation in mouse RAW264.7 cells by Griess reagent assay; type: functional, cell-based
Outline: (§1)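 RAW 264.7 cells were grown in DMEM with 10% heat-inactivated FCS at 37 °C under 5% CO2. Compound (DMSO vehicle, 0.02–0.5%) was added together with LPS (1 µg/mL) plus IFN-γ (50 U/mL) for 24 h. Medium nitrite was measured with Griess reagent (1% sulfanilamide, 0.1% naphthylenediamine, 5% phosphoric acid) at OD550 against sodium nitrite standards. Data are mean ± SEM of six experiments, each in triplicate.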

RAW264.7 [2] = assay: Inhibition of LPS/IFN-gamma-induced nitrite accumulation in mouse RAW264.7 cells at 0.2 mg/ml by Griess reagent assay; type: functional; outline: as §1
[3] = Cytotoxicity against mouse RAW264.7 cells assessed as cell viability by MTT reduction assay; type: cell-based; settings: read-out: Activity
Outline: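 Viability was read by MTT reduction in RAW 264.7 macrophages exposed for 24 h at 37 °C to LPS (1 µg/mL) plus IFN-γ (50 U/mL) with the compound. Results are expressed relative to unstimulated basal control cells. Data are mean ± SEM of six experiments, each in triplicate.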

CC(=O)OC[C@]12[C@H](OC(C)=O)[C@H](OC(C)=O)[C@@H]3[C@@H](OC(C)=O)[C@@]14O[C@@]3(C)COC(=O)c1cccnc1C(C)C(C)C(=O)O[C@@H]([C@H](OC(C)=O)[C@@H]2OC(=O)c1ccccc1)[C@]4(C)O (some centres undefined) [MAYTEINE]
EC50 (KB): > 20 µg/mL
EC50 (COLO 205): > 20 µg/mL

CC(=O)OC[C@]12[C@H](O)[C@@H](OC(C)=O)[C@@H]3[C@@H](OC(C)=O)[C@@]14O[C@@]3(C)COC(=O)c1cccnc1[C@@H](C)[C@H](C)C(=O)O[C@@H]([C@H](OC(=O)c1ccc(=O)n(C)c1)[C@@H]2O)[C@]4(C)O [EMARGINATINE E]
EC50 (KB): 1.7 µg/mL (≈ 2.09 µM)
EC50 (COLO 205): 4.1 µg/mL (≈ 5.03 µM)

CC(=O)OC[C@]12[C@H](OC(C)=O)[C@H](OC(C)=O)[C@@H]3[C@@H](OC(=O)c4ccccc4)[C@@]14O[C@@]3(C)COC(=O)c1cccnc1[C@@H](C)[C@H](C)C(=O)O[C@@H]([C@H](O)[C@@H]2OC(=O)c1ccccc1)[C@]4(C)O [EUOJAPONINE C]
EC50 (KB): > 20 µg/mL
EC50 (COLO 205): > 20 µg/mL

CC1(C)C(O)CC[C@]2(C)[C@H]3CC=C4[C@@H]5C[C@@]6(C)CC(OC6=O)[C@]5(C)CC[C@@]4(C)[C@]3(C)CC[C@@H]12 (some centres undefined)
EC50 (KB): > 20 µg/mL
EC50 (COLO 205): > 20 µg/mL

CC1(C)CC[C@]2(C)CC[C@]3(C)C(=CC(=O)[C@@H]4[C@@]5(C)CCC(=O)C(C)(C)[C@@H]5CC[C@]43C)[C@@H]2C1
EC50 (KB): > 20 µg/mL
EC50 (COLO 205): > 20 µg/mL

CO[C@H]1CC[C@]2(C)[C@H]3C(=O)C[C@@H]4C5=CC(C)(C)CC[C@]5(C)CC[C@@]4(C)[C@]3(C)CC[C@H]2C1(C)C [LAXIFOLONE A]
IC50 (RAW264.7 [1]): 120 µg/mL (≈ 264 µM)
inhibition at 200 µg/mL (RAW264.7 [2]): > 80%
viability [3]: > 95%

CC1(C)[C@@H](O)CC[C@]2(C)[C@H]3CC=C4[C@@H]5C[C@](C)(C(=O)O)C[C@H](O)[C@]5(C)CC[C@@]4(C)[C@]3(C)CC[C@@H]12 [MAYTENFOLIC ACID]
EC50 (KB): > 20 µg/mL
EC50 (COLO 205): > 20 µg/mL

C[C@H]1C(=O)CC[C@@H]2[C@]1(C)CC(=O)[C@H]1[C@@]2(C)CC[C@@]2(C)[C@@H]3CC(C)(C)CC[C@]3(C)CC[C@]12C [PUTRANJIVADIONE]
EC50 (KB): > 20 µg/mL
EC50 (COLO 205): > 20 µg/mL

CC(=O)OC[C@]12[C@H](OC(C)=O)[C@H](OC(C)=O)[C@@H]3[C@@H](OC(=O)c4ccccc4)[C@@]14O[C@@]3(C)COC(=O)c1cccnc1C(C)C(C)C(=O)O[C@@H]([C@H](OC(C)=O)[C@@H]2OC(=O)c1ccccc1)[C@]4(C)O (some centres undefined)
EC50 (KB): > 20 µg/mL
EC50 (COLO 205): > 20 µg/mL
